The source of these data is ChEMBL document CHEMBL3286203, “Reactive oxygen species (ROS) inducible DNA cross-linking agents and their effect on cancer cells and normal lymphocytes” (J Med Chem, 2014).

Active and inactive are the calls of the source. The calls are words filed in the database; no cut-off is given here.

This assay relates to CLL. In words: Induction of ROS generation in human CLL cells at 10 uM after 24 hrs by DCDFA assay in presence of NAC. Type of assay: functional, cell-based. An outline of the steps: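 Primary CLL cells given compound (10 μM) with or without N-acetyl cysteine ([…]) for 24 h. Global ROS measured by DCFDA staining and flow histograms; n = 8 patient samples.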

For `CC1(C)OB(c2ccc(N(CCCl)CCBr)cc2)OC1(C)C`, the outcome was inactive.
